How the values were obtained:
[1] = species on record: Mus musculus; assay: Antitumor activity against P388 lymphocytic leukemia in mice; format: functional
Outline: (§1)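 P388 lymphocytic leukemia implanted ip in mice, run to NCI Developmental Therapeutics Program protocols. Treatment given on a QD1 × 9 schedule. T/C = median survival time of treated animals / median survival time of untreated controls × 100. Value reported at the dose level giving the highest T/C. Activity requires duplicate tests with T/C ≥ 120%; a reproducible T/C ≥ 175% counts as significant.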

[2] = species on record: Mus musculus; assay: Compound was evaluated for the antitumor activity against P388 lymphocytic leukemia in mice; T/C = (days test animal live/days control animals live x100); format: functional; outline: as §1
[3] = (§2) Lethal dose after the intraperitoneal injection in a group of 10 mice; format: toxicity, organism-based; details: mouse, in vivo, ip
Outline: (§3)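 NIH general purpose mice (ca. 20 g) were given a single ip injection in an Emulphor EL-620 mixture. Groups of 10 were used at each of usually at least five dose levels. One set of 10 mice received the emulphor mixture alone as a control for each compound. Survivors were counted 7 days after injection, and LD50 (mg/kg) with 95% confidence interval was derived by probit analysis.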

[4] = species on record: Mus musculus; assay: MED(minimum effective dose) against P388 lymphocytic leukemia in mice; this dose produced T/C greater than the threshold value of 125; format: functional; set-up: unit: mg/kg
Outline: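 P388 leukemia implanted ip in mice, treated on a QD1 × 9 schedule under NCI Developmental Therapeutics Program protocols. Minimum effective dose (mg/kg) taken as the lowest dose giving T/C, as survival of treated versus control animals × 100, above the threshold of 125.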

[5] = tested on: Mus musculus; assay: as §2; format: toxicity, organism-based; details: in vivo, ip; outline: as §3
[6] = species on record: Mus musculus; assay: Compound was evaluated for the antitumor activity against P388 lymphocytic leukemia in mice; format: functional; outline: as §1
[7] = species on record: Mus musculus; assay: Compound was evaluated for the antitumor activity against P388 lymphocytic leukemia in mice; T/C = days test animal live/days control animals live x100; format: functional; outline: as §1
[8] = species on record: Mus musculus; assay: Compound was evaluated for the antitumor activity against P388 lymphocytic leukemia in mice;T/C=days test animal live/days control animals live x100); format: functional; outline: as §1

Row | SMILES | Dose [1] | T/C [2] | LD50 [3] | MED [4] | Binding [5] | T/C [6] | T/C [7] | T/C [8]
1 | CCCCOC(=O)N[C@H]1CCc2cc(OC)c(OC)c(OC)c2-c2ccc(SC)c(=O)cc21 | 3 mg/kg | 142 | 81 mg/kg | <3 | – | – | – | –
2 | CN[C@H]1CCc2cc(OC)c(OC)c(OC)c2-c2ccc(SC)c(=O)cc21 | 100 mg/kg | 131 | – | 50 | > 100 mg/kg | – | – | –
3 | COc1cc2c(c(OC)c1OC)-c1ccc(SC)c(=O)cc1[C@@H](NC(=O)Oc1ccccc1)CC2 | 5 mg/kg | – | > 50 mg/kg | 2.5 | – | 164 | – | –
4 | CCOC(=O)N[C@H]1CCc2cc(OC)c(OC)c(OC)c2-c2ccc(SC)c(=O)cc21 | 1.5 mg/kg | – | – | 0.38 | – | – | 172 | –
5 | C=COC(=O)N[C@H]1CCc2cc(OC)c(OC)c(OC)c2-c2ccc(SC)c(=O)cc21 | 3 mg/kg | 152 | 87.5 mg/kg | 1.5 | – | – | – | –
6 | COc1cc2c(c(OC)c1O)-c1ccc(SC)c(=O)cc1[C@@H](NC(C)=O)CC2 | 10 mg/kg | – | 68.1 mg/kg | 2.5 | – | 148 | – | –
7 | CCOCC(=O)N[C@H]1CCc2cc(OC)c(OC)c(OC)c2-c2ccc(SC)c(=O)cc21 | 1.5 mg/kg | – | 5.1 mg/kg | 0.38 | – | – | – | 229
8 | COc1c(O)cc2c(c1OC)-c1ccc(SC)c(=O)cc1[C@@H](NC(C)=O)CC2 | 5 mg/kg | – | – | 1.25 | – | 194 | – | –
9 | COc1cc2c(c(OC)c1OC)-c1ccc(SC)c(=O)cc1[C@@H](N(C)C(=O)C(F)(F)F)CC2 | 10 mg/kg | 145 | 18.6 mg/kg | 5 | – | – | – | –
10 | COc1cc2c(c(OC)c1OC)-c1ccc(SC)c(=O)cc1[C@@H](NC=O)CC2 | 0.75 mg/kg | – | 58.2 mg/kg | <0.75 | – | 171 | – | –
11 | COc1cc2c(c(OC)c1OC)-c1ccc(SC)c(=O)cc1[C@@H](NC(=O)c1ccccc1)CC2 | 2.5 mg/kg | 155 | 40 mg/kg | <2.5 | – | – | – | –
12 | COc1cc2c(c(OC)c1OC)-c1ccc(SC)c(=O)cc1[C@@H](NC(=O)C(F)(F)F)CC2 | 0.62 mg/kg | – | 0.9 mg/kg | 0.32 | – | 148 | – | –
13 | CCCC(=O)N[C@H]1CCc2cc(OC)c(OC)c(OC)c2-c2ccc(SC)c(=O)cc21 | 1.5 mg/kg | – | – | 0.19 | – | 231 | – | –
14 | COc1cc2c(c(OC)c1OC)-c1ccc(OC)c(=O)cc1[C@@H](NC(C)=O)CC2 [COLCHICINE] | 0.5 mg/kg | – | – | 0.06 | – | 245 | – | –
15 | COc1cc2c(c(OC)c1OC)-c1ccc(SC)c(=O)cc1[C@@H](NC(C)=O)CC2 [THIOCOLCHICINE] | 0.18 mg/kg | – | – | 0.05 | – | 193 | – | –

From ChEMBL document CHEMBL1123028, “Synthesis and biological effects of novel thiocolchicines. 3. Evaluation of N-acyldeacetylthiocolchicines, N-(alkoxycarbonyl) deacetylthiocolchicines, and O-ethyldemethylthiocolchicines. New synthesis of thiodemecolcine and antileukemic effects of 2-demethyl- and 3-demethylthiocolchicine” (J Med Chem, 1985)
